From ChEMBL document CHEMBL4190254, “Synthesis of sulfamoylbenzamide derivatives as HBV capsid assembly effector” (Eur J Med Chem, 2017)
pEC50: −log10 of the molar value.

Columns and labels:
[1] = system: PBMC; assay: Cytotoxicity against human PBMC by CellTiter 96 non-radioactive cell proliferation colorimetric assay; assay type: cell-based
How it was run: (§1)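 A CellTiter 96 colorimetric cell proliferation read-out was used in primary human PBM cells, CEM, Vero and HepG2 cells. CC50 is the concentration that inhibits cell growth by 50%.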

[2] = system: Hepatitis B virus; assay: Antiviral activity against HBV infected in human HepAD38 cells assessed as reduction in viral replication by RT-PCR method; assay type: functional, organism-based
How it was run: (§2)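 HBV DNA replication in HepAD38 cells was quantified by RT-PCR following an earlier published method, with data relative to the untreated control. EC50 (50% inhibition of HBV DNA replication) was derived by linear regression. Values are the mean ± SD of two or three replicates from 2 independent experiments.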

[3] = system: HepG2; assay: Cytotoxicity against human HepG2 cells by CellTiter 96 non-radioactive cell proliferation colorimetric assay; assay type: cell-based; how it was run: as §1
[4] = system: Vero; assay: Cytotoxicity against African green monkey Vero cells by CellTiter 96 non-radioactive cell proliferation colorimetric assay; assay type: cell-based; settings: chlorocebus sabaeus, vero; how it was run: as §1
[5] = system: CCRF-CEM; assay: Cytotoxicity against human CEM cells by CellTiter 96 non-radioactive cell proliferation colorimetric assay; assay type: cell-based; settings: ccrf-cem; how it was run: as §1
[6] = target: Core antigen (Hepatitis B virus, UniProt Q03732); assay: (§3) Inhibition of capsid in HBV infected in human HepAD38 cells assessed as reduction in tetracycline-induced cccDNA formation by measuring reduction in HBe antigen secretion after 14 days by ELISA; assay type: cell-based
How it was run: (§4)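 HepAD38 cells, collagen-coated wells, DMEM/F12 with 10% heat-inactivated FBS. Tetracycline withdrawn 7 days to allow DNA synthesis and cccDNA formation; at day 7 tetracycline (0.3 μg/ml) plus compound re-added. Compound at 10 μM or 0.001–10 μM, medium and compound replenished every 5 days. Day-14 supernatant HBeAg by ELISA; EC50 by linear regression.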

[7] = target: Core antigen (Hepatitis B virus) (UniProt Q03732); assay: Inhibition of capsid in HBV infected in human HepAD38 cells assessed as reduction in cccDNA formation by measuring reduction in HBe antigen secretion at 10 uM after 14 days by ELISA relative to control; assay type: cell-based; how it was run: as §4
[8] = system: Hepatitis B virus; assay: Antiviral activity against HBV infected in human HepAD38 cells assessed as reduction in intracellular viral DNA level by RT-PCR method; assay type: functional, organism-based; how it was run: as §2
[9] = system: Hepatitis B virus; assay: Antiviral activity against HBV infected in human HepAD38 cells assessed as reduction in extracellular viral DNA level by RT-PCR method; assay type: functional, organism-based; how it was run: as §2
[10] = system: Hepatitis B virus; assay: Antiviral activity against HBV infected in human HepAD38 cells assessed as reduction in intracellular viral DNA level at 10 uM by RT-PCR method relative to control; assay type: functional; parameters: scale not given: the % may be the effect or the level left
How it was run: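 HepAD38 cells; intracellular HBV DNA quantified by RT-PCR, expressed relative to untreated control; single-point inhibition given as percent at 10 μM, mean ± SD of two or three replicates from 2 independent experiments.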

[11] = target: Core antigen (Hepatitis B virus) (UniProt Q03732); assay: as §3; assay type: cell-based; how it was run: as §4
[12] = system: Hepatitis B virus; assay: Antiviral activity against HBV infected in human HepAD38 cells assessed as inhibition of viral replication at 10 uM by RT-PCR method relative to control; assay type: functional
How it was run: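 HBV DNA replication in HepAD38 cells was quantified by RT-PCR following an earlier published method. Each compound was tested at a single 10 μM concentration. Results are % inhibition ± SD relative to the untreated control.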

Core antigen (Hepatitis B virus), sequence (Q03732 as listed by the source): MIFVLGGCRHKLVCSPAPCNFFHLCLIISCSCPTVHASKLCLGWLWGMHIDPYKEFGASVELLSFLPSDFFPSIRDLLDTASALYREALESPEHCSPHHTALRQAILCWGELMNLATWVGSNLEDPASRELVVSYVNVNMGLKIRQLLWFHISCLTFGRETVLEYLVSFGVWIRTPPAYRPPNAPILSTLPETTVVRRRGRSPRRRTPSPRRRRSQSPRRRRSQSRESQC
Core antigen, sequence (Q03732 whole entry): as the sequence (Q03732 as listed by the source) above

Compound | CC50 [1] | pEC50 [2] | CC50 [3] | CC50 [4] | CC50 [5] | EC90 [2] | pEC50 [6] | inhibition [7] | pEC50 [8] | EC90 [8] | pEC50 [9] | EC90 [9] | Activity [10] | EC90 [11] | inhibition at 10 µM [12]
CS(=O)(=O)NS(=O)(=O)c1ccc(F)c(C(=O)Nc2ccc(F)c(F)c2)c1 | > 100 µM | < 5.00 | > 100 µM | > 100 µM | > 100 µM |  |  |  |  |  |  |  |  |  | 
CC(C)(NS(=O)(=O)c1ccc(F)c(C(=O)Nc2ccc(F)c(F)c2)c1)c1ccccc1 | > 100 µM | 5.17 | 88.2 µM | 39.4 µM | 3.8 µM | 9.6 µM |  |  |  |  |  |  |  |  | 
O=C(NC1(c2ccc(F)c(F)c2)CC1)c1cc(S(=O)(=O)NC2CCCC2)ccc1F | > 100 µM | < 5.00 | > 100 µM | 12.7 µM | > 100 µM |  |  |  |  |  |  |  |  |  | 
O=C1c2cc(S(=O)(=O)NC3CCCC3)ccc2CCCN1c1ccc(F)c(F)c1 | > 100 µM | < 5.00 | > 100 µM | > 100 µM | 50.6 µM |  |  |  |  |  |  |  |  |  | 
CN(C1CCCC1)S(=O)(=O)c1ccc2c(c1)C(=O)N(c1ccc(F)c(F)c1)CC2 | 71.2 µM | < 5.00 | > 100 µM | > 100 µM | 36 µM |  |  |  |  |  |  |  |  |  | 
O=C(Nc1ccc(F)c(F)c1)c1cc(S(=O)(=O)N2CCCC2=O)ccc1F | > 100 µM | < 5.00 | > 100 µM | 39.6 µM | 37.8 µM |  |  |  |  |  |  |  |  |  | 
CN(C1CCCC1)S(=O)(=O)c1ccc2c(c1)C(=O)N(c1ccc(F)c(F)c1)CCC2 | > 100 µM | < 5.00 | > 100 µM | > 100 µM | > 100 µM |  |  |  |  |  |  |  |  |  | 
C=C1[C@H](CO)[C@@H](O)C[C@@H]1n1cnc2c(=O)[nH]c(N)nc21.O |  |  |  |  |  |  | < 5.00 | < 1% | ≥ 10.00 | 0.009 µM | 9.15 | 0.1 µM | 53% |  | 
CC(NS(=O)(=O)c1ccc(F)c(C(=O)Nc2ccc(F)c(F)c2)c1)c1ccccc1 (centres undefined) | > 100 µM | 5.11 | > 100 µM | 68 µM | 3.6 µM | 9.3 µM |  |  |  |  |  |  |  |  | 
O=C(Nc1ccc(F)c(F)c1)c1cc(NS(=O)(=O)C2CCCC2)ccc1F | > 100 µM | 5.68 | > 100 µM | 29.1 µM | 54.2 µM | 9.5 µM | 5.22 | 66% | 6.52 | 3.6 µM | 5.68 | 9.5 µM |  | > 10 µM | 
O=C(Nc1ccc(F)c(F)c1)c1cc(S(=O)(=O)N2CCC(F)(F)CC2)ccc1F | > 100 µM | 5.35 | > 100 µM | > 100 µM | 10.3 µM | 9.4 µM |  |  |  |  |  |  |  |  | 
O=C(Nc1ccc(F)c(F)c1)c1cc(S(=O)(=O)N2CC(F)(F)C(F)(F)C2)ccc1F | > 100 µM | 5.04 | > 100 µM | 9 µM | ≤ 1 µM | > 10 µM |  |  |  |  |  |  |  |  | 59%
O=C(Nc1ccc(F)c(F)c1)c1cc(S(=O)(=O)N2CCC(F)(F)C2)ccc1F | > 100 µM | 5.17 | > 100 µM | 21.3 µM | 4.8 µM | > 10 µM |  |  |  |  |  |  |  |  | 83%
O=C1c2cc(S(=O)(=O)NC3CCCC3)ccc2CCN1c1ccc(F)c(F)c1 | > 100 µM | < 5.00 | > 100 µM | > 100 µM | > 100 µM |  |  |  |  |  |  |  |  |  | 
CN(C1CCCC1)S(=O)(=O)c1ccc(F)c(C(=O)Nc2ccc(F)c(F)c2)c1 | 25.8 µM | 5.11 | 48.6 µM | 18.3 µM | 14.5 µM | ≥ 10 µM |  |  |  |  |  |  |  |  | 87%
O=C(Nc1ccc(F)c(F)c1)c1cc(S(=O)(=O)NS(=O)(=O)c2ccc(F)c(F)c2)ccc1F | > 100 µM | < 5.00 | > 100 µM | > 100 µM | > 100 µM |  |  |  |  |  |  |  |  |  | 
CC(C)OC(=O)[C@H](C)NS(=O)(=O)c1ccc(F)c(C(=O)Nc2ccc(F)c(F)c2)c1 | > 100 µM | < 5.00 | 45.5 µM | 13.1 µM | 31.1 µM |  |  |  |  |  |  |  |  |  | 
O=C(Nc1ccc(F)c(F)c1)c1cc(S(=O)(=O)NS(=O)(=O)C2CC2)ccc1F | > 100 µM | < 5.00 | > 100 µM | > 100 µM | > 100 µM |  |  |  |  |  |  |  |  |  | 
O=C(Nc1ccc(F)c(F)c1)c1cc(S(=O)(=O)N2CCC3CCCCC32)ccc1F (centres undefined) | > 100 µM | 5.34 | > 100 µM | 30.7 µM | 22.9 µM | 10 µM |  |  |  |  |  |  |  |  | 
O=C(Nc1ccc(F)c(F)c1)c1cc(S(=O)(=O)NC2CC2)ccc1F | 30.1 µM | 5.49 | 62.3 µM | 79.2 µM | 13.6 µM | 8.9 µM |  |  |  |  |  |  |  |  | 
COC(=O)[C@H](Cc1ccccc1)NS(=O)(=O)c1ccc(F)c(C(=O)Nc2ccc(F)c(F)c2)c1 | > 100 µM | < 5.00 | 76.8 µM | > 100 µM | 31.6 µM |  |  |  |  |  |  |  |  |  | 
O=C(Nc1ccc(F)c(F)c1)c1cc(S(=O)(=O)NOC2CCCC2)ccc1F | 13 µM | 5.57 | 26.4 µM | 5.8 µM | 6.4 µM | > 10 µM |  |  |  |  |  |  |  |  | 82%
CCOC(=O)C1=C(CN2CCOCC2)NC(c2nccs2)=NC1c1ccc(F)cc1Br (centres undefined) |  |  |  |  |  |  |  |  | > 8.00 | 0.05 µM | 6.70 | 1 µM | 82% | 1.9 µM | 
CN(C)S(=O)(=O)NS(=O)(=O)c1ccc(F)c(C(=O)Nc2ccc(F)c(F)c2)c1 | > 100 µM | < 5.00 | > 100 µM | > 100 µM | > 100 µM |  |  |  |  |  |  |  |  |  | 
O=C(Nc1cc(S(=O)(=O)NC2CCCC2)ccc1F)c1ccc(F)c(F)c1 | 81 µM | ≤ 5.00 | > 100 µM | 87.5 µM | 13.6 µM |  |  |  |  |  |  |  |  |  | 
CCOC(=O)[C@H](CC(C)C)NS(=O)(=O)c1ccc(F)c(C(=O)Nc2ccc(F)c(F)c2)c1 | 58.1 µM | < 5.00 | > 100 µM | 39.1 µM | 10.8 µM |  |  |  |  |  |  |  |  |  | 
